Results reported in ChEMBL document CHEMBL4308900, “Synthesis and identification of 2,4-bisanilinopyrimidines bearing 2,2,6,6-tetramethylpiperidine-N-oxyl as potential Aurora A inhibitors” (Bioorg Med Chem, 2019).
Active and inactive are the calls of the source. No cut-off for these calls is given here.

Columns and labels:
LoVo = experiment: Antiproliferative activity against human LoVo cells after 48 hrs by MTT assay; assay type: functional
In short: (§1)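 MTT assay: cells attached 4–6 h at 37 °C, 5% CO2, then exposed 48 h to graded concentrations from DMSO stocks; 5 mg/mL MTT added for 4 h, formazan dissolved in DMSO, absorbance at 490 nm. GI50 from log plot of percent of control versus concentration; mean of three independent experiments.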

HeLa [1] = experiment: Antiproliferative activity against human HeLa cells after 48 hrs by MTT assay; assay type: functional; in short: as §1
A549 = experiment: Antiproliferative activity against human A549 cells after 48 hrs by MTT assay; assay type: functional; in short: as §1
HepG2 = experiment: Antiproliferative activity against human HepG2 cells after 48 hrs by MTT assay; assay type: functional; in short: as §1
Aurora kinase A = biological target: T1, Aurora kinase A (Homo sapiens, UniProt O14965); experiment: Inhibition of Aurora A (unknown origin) using kemptide acetate salt as substrate after 30 mins by kinase-Glo luminescence method
T1 sequence (O14965 whole entry): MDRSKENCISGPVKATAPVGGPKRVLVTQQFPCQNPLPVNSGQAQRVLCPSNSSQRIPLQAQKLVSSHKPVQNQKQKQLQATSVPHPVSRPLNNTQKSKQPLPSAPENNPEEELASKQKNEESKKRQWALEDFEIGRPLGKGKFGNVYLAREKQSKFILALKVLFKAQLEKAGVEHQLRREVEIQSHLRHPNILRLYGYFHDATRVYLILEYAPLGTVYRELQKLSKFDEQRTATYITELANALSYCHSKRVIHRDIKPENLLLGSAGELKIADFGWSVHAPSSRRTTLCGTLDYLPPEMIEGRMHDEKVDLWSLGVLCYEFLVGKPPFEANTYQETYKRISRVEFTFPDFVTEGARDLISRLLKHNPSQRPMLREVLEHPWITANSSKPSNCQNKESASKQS

Aurora kinase B = Aurora kinase B (Homo sapiens, UniProt Q96GD4); experiment: Inhibition of Aurora B (unknown origin) using kemptide acetate salt as substrate after 30 mins by kinase-Glo luminescence method
HeLa [2] = experiment: Cell cycle arrest in human HeLa cells assessed as accumulation at G1 phase at 5 uM after 12 hrs by propidium iodide staining-based flow cytometric analysis (reference value: 70.68%); assay type: functional
In short: (§2)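 HeLa cells exposed 12 h to 1 or 5 μM compound diluted from DMSO (DMSO control), fixed, stained with propidium iodide; DNA content measured by flow cytometry and G1, S, G2/M fractions calculated from the DNA histogram.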

HeLa [3] = experiment: Cell cycle arrest in human HeLa cells assessed as decrease in cdc2 protein expression at 5 uM after 12 hrs by Western blot analysis; assay type: functional, cell-based
In short: (§3)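 HeLa cells treated 12 h (0.1, 1, 5 μM for apoptosis proteins); lysed in Tris pH 7.5/NP-40/SDS buffer with protease inhibitors, equal protein on 10% SDS-PAGE, PVDF, 5% BSA block, primary antibodies overnight at 4 °C, β-actin loading control; mean ± SD.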

HeLa [4] = experiment: Cell cycle arrest in human HeLa cells assessed as accumulation at G2/M phase at 5 uM after 12 hrs by propidium iodide staining-based flow cytometric analysis (reference value: 23.57%); assay type: functional; in short: as §2
HeLa [5] = experiment: Cell cycle arrest in human HeLa cells assessed as accumulation at S phase at 5 uM after 12 hrs by propidium iodide staining-based flow cytometric analysis (reference value: 5.74%); assay type: functional; in short: as §2
HeLa [6] = experiment: Induction of microtubule disruption in human HeLa cells at 1 uM after 24 hrs by DAPI staining based immunofluorescence microscopic analysis; assay type: functional, cell-based
In short: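 HeLa cells on coverslips treated 24 h (0.1 or 1 μM; DMSO control); fixed in 4% paraformaldehyde, permeabilised in 0.1% Triton X-100 with 2% BSA, anti-α-tubulin overnight at 4 °C, FITC secondary 2 h room temperature, DAPI for DNA; confocal imaging.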

HeLa [7] = experiment: Cell cycle arrest in human HeLa cells assessed as decrease in cyclin B1 protein expression at 5 uM after 12 hrs by Western blot analysis; assay type: functional, cell-based; in short: as §3

Aurora kinase B, sequence (Q96GD4 whole entry): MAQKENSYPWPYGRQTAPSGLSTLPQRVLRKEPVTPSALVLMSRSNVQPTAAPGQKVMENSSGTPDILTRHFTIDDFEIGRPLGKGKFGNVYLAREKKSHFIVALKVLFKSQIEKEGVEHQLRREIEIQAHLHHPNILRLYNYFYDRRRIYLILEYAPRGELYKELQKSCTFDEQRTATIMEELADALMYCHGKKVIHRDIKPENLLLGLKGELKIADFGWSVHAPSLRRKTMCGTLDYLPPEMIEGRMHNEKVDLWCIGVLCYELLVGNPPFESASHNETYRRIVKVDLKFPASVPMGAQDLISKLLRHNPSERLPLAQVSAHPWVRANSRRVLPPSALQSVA

In the case of `CC1(C)CC(NC(=O)c2ccc(Nc3nc(Nc4ccc(C(=O)O)cc4)ncc3Br)cc2)CC(C)(C)N1[O]`, the GI50 (LoVo) is reported as > 100 µM, the GI50 (HeLa [1]) is reported as > 100 µM and the GI50 (A549) is reported as > 100 µM. The GI50 (HepG2) was 35.8 µM.

For `CN1CCC(NC(=O)c2ccc(Nc3ncc(F)c(Nc4ccc(C(=O)Nc5ccccc5Cl)cc4)n3)cc2)CC1`, the IC50 (Aurora kinase A) was 2.28 nM, the GI50 (LoVo) was 12.4 µM and the GI50 (HeLa [1]) was 11.3 µM. It also gave an IC50 (Aurora kinase B) of 49.1 nM, a GI50 (A549; A549, 48 h) of 8.9 µM and a GI50 (HepG2; HepG2, 48 h) of 13.4 µM.

`CC1(C)CC(NC(=O)c2ccc(Nc3ncc([N+](=O)[O-])c(Nc4cccc(O)c4)n3)cc2)CC(C)(C)N1[O]` showed an IC50 (Aurora kinase A) of 0.14 nM, a GI50 (LoVo) of 39.6 µM and a GI50 (HeLa [1]) of 36.5 µM. For the same compound, the IC50 (Aurora kinase B) was 3.5 nM, the GI50 (A549; A549, 48 h) was 13.2 µM and the GI50 (HepG2; HepG2, 48 h) was 21.7 µM.

In the case of `CC1(C)CC(NC(=O)c2ccc(Nc3nc(Nc4ccc(C(=O)O)cc4)ncc3[N+](=O)[O-])cc2)CC(C)(C)N1[O]`, the GI50 (LoVo) is reported as 27.4 µM, the GI50 (HeLa [1]) is reported as 27.3 µM and the GI50 (A549) is reported as 29.6 µM. For the same compound, the GI50 (HepG2) was 11.8 µM.

In the case of `CC1(C)CC(NC(=O)c2ccc(Nc3ncc([N+](=O)[O-])c(Nc4ccc(O)cc4)n3)cc2)CC(C)(C)N1[O]`, the IC50 (Aurora kinase A) is reported as 0.59 nM, the GI50 (LoVo) is reported as 43.8 µM and the GI50 (HeLa [1]) is reported as 34.3 µM. For the same compound, the IC50 (Aurora kinase B) was 3.5 nM, the GI50 (A549; A549, 48 h) was 14.3 µM and the GI50 (HepG2; HepG2, 48 h) was 21.5 µM.

`CC1(C)CC(NC(=O)c2ccc(Nc3ncc([N+](=O)[O-])c(Nc4ccc(C(=O)Nc5ccccc5Cl)cc4)n3)cc2)CC(C)(C)N1[O]` was tested, and the IC50 (Aurora kinase A) was 5.48 nM, the GI50 (LoVo) was 28.5 µM and the GI50 (HeLa [1]) was 23.2 µM. The IC50 (Aurora kinase B) was 3.07 nM, the GI50 (A549; A549, 48 h) was 2.5 µM and the GI50 (HepG2; HepG2, 48 h) was 3.4 µM.

For `CC1(C)CC(NC(=O)c2ccc(Nc3ncc([N+](=O)[O-])c(Nc4ccccc4O)n3)cc2)CC(C)(C)N1[O]`, the IC50 (Aurora kinase A) was 8.5 nM, the GI50 (LoVo) was 28.3 µM and the GI50 (HeLa [1]) was 13.9 µM. The IC50 (Aurora kinase B) was 11.3 nM, the GI50 (A549; A549, 48 h) was 11.2 µM and the GI50 (HepG2; HepG2, 48 h) was 3.7 µM.

Work on `CC1(C)CC(NC(=O)c2ccc(Nc3ncc([N+](=O)[O-])c(Nc4ccc(Cl)cc4)n3)cc2)CC(C)(C)N1[O]` yielded an IC50 (Aurora kinase A) of 1.61 nM, a GI50 (LoVo) of 27.8 µM and a GI50 (HeLa [1]) of 33.3 µM. The IC50 (Aurora kinase B) was 0.34 nM, the GI50 (A549; A549, 48 h) was 5.6 µM and the GI50 (HepG2; HepG2, 48 h) was 13 µM.

`CC1(C)CC(NC(=O)c2ccc(Nc3ncc([N+](=O)[O-])c(Nc4ccccc4Cl)n3)cc2)CC(C)(C)N1[O]` showed an IC50 (Aurora kinase A) of 1.86 nM, a GI50 (LoVo) of 35.2 µM and a GI50 (HeLa [1]) of 53.1 µM. It also gave an IC50 (Aurora kinase B) of 3.29 nM, a GI50 (A549; A549, 48 h) of 2.8 µM and a GI50 (HepG2; HepG2, 48 h) of 3.7 µM.

For `CC1(C)CC(NC(=O)c2ccc(Nc3ncc(Br)c(Nc4ccccc4Cl)n3)cc2)CC(C)(C)N1[O]`, the IC50 (Aurora kinase A) was 0.46 nM, the GI50 (LoVo) was 3.2 µM and the GI50 (HeLa [1]) was 9.6 µM. The IC50 (Aurora kinase B) was 2.67 nM, the GI50 (A549; A549, 48 h) was 3.8 µM and the GI50 (HepG2; HepG2, 48 h) was 2.1 µM.

Work on `CC1(C)CC(NC(=O)c2ccc(Nc3ncc([N+](=O)[O-])c(Nc4ccc(C(=O)Nc5ccc(Cl)cc5)cc4)n3)cc2)CC(C)(C)N1[O]` yielded an IC50 (Aurora kinase A) of 20 nM, a GI50 (LoVo) of 46.3 µM and a GI50 (HeLa [1]) of 53 µM. For the same compound, the IC50 (Aurora kinase B) was 0.67 nM, the GI50 (A549; A549, 48 h) was 17.2 µM and the GI50 (HepG2; HepG2, 48 h) was 24.1 µM.

With `Cc1cc(Nc2cc(N3CCN(C)CC3)nc(Sc3ccc(NC(=O)C4CC4)cc3)n2)n[nH]1` the GI50 (LoVo) was 45.3 µM, the Activity (HeLa [2]) was 34.4% and the Activity (HeLa [3]) was “Active”. It also gave an Activity (HeLa [4]) of 39%, a GI50 (HeLa [1]) of 46.2 µM and an Activity (HeLa [5]) of 26.6%. The Activity (HeLa [6]) was “inactive”, the GI50 (A549) was 35.8 µM and the GI50 (HepG2) was 53.3 µM. The Activity (HeLa [7]) was “Active”.

With `CC1(C)CC(NC(=O)c2ccc(Nc3ncc([N+](=O)[O-])c(Nc4ccc(C(=O)Nc5cccc(Cl)c5)cc4)n3)cc2)CC(C)(C)N1[O]` the IC50 (Aurora kinase A) was 0.11 nM, the GI50 (LoVo) was 39.6 µM and the GI50 (HeLa [1]) was 49.5 µM. For the same compound, the IC50 (Aurora kinase B) was 27 nM, the GI50 (A549; A549, 48 h) was 14.2 µM and the GI50 (HepG2; HepG2, 48 h) was 12.5 µM.

For `CC1(C)CC(NC(=O)c2ccc(Nc3nc(Nc4ccc(C(=O)O)cc4)ncc3Cl)cc2)CC(C)(C)N1[O]`, the GI50 (LoVo) was 56.6 µM, the GI50 (HeLa [1]) was 56.5 µM and the GI50 (A549) was > 100 µM. It also gave a GI50 (HepG2) of 48.2 µM.

`CC1(C)CC(NC(=O)c2ccc(Nc3ncc([N+](=O)[O-])c(Nc4cccc(Cl)c4)n3)cc2)CC(C)(C)N1[O]` showed an IC50 (Aurora kinase A) of 0.62 nM, a GI50 (LoVo) of 67.8 µM and a GI50 (HeLa [1]) of 43.2 µM. It also gave an IC50 (Aurora kinase B) of 19.5 nM, a GI50 (A549; A549, 48 h) of 31.3 µM and a GI50 (HepG2; HepG2, 48 h) of 42.1 µM.

Compound `CC1(C)CC(NC(=O)c2ccc(Nc3nc(Nc4ccc(C(=O)O)cc4)ncc3F)cc2)CC(C)(C)N1[O]` has a GI50 (LoVo) of 65.3 µM, a GI50 (HeLa [1]) of 21.3 µM and a GI50 (A549) of 18.5 µM. It also gave a GI50 (HepG2) of 26.8 µM.

Work on `CC1(C)CC(NC(=O)c2ccc(Nc3ncc(Cl)c(Nc4ccccc4Cl)n3)cc2)CC(C)(C)N1[O]` yielded an IC50 (Aurora kinase A) of 0.19 nM, a GI50 (LoVo) of 3.2 µM and a GI50 (HeLa [1]) of 10.2 µM. The IC50 (Aurora kinase B) was 0.29 nM, the GI50 (A549; A549, 48 h) was 3.6 µM and the GI50 (HepG2; HepG2, 48 h) was 1.6 µM.

`CC1(C)CC(NC(=O)c2ccc(Nc3ncc(F)c(Nc4ccccc4Cl)n3)cc2)CC(C)(C)N1[O]` was tested, and the IC50 (Aurora kinase A) was 0.18 nM, the GI50 (LoVo) was 2.7 µM and the GI50 (HeLa [1]) was 8.4 µM. For the same compound, the IC50 (Aurora kinase B) was 1.11 nM, the GI50 (A549; A549, 48 h) was 2.3 µM and the GI50 (HepG2; HepG2, 48 h) was 1.2 µM.
